Sampled rows, rich in hits. Any-hit rate of the full collection: about 12%.
WT yeast gro inh: growth inhibition of WT yeast, mitochondrial fusion screen; mitochondrial fusion phenotypic screen, WT strain; inhibition, % at 10 µM; hit rate 2.1% among 190,000; in the data active means inhibition above about 58%; tested in S. cerevisiae
ABCB1 inh: inhibitors of human ABCB1 transporter, ABCG2 counter-screen. P08183. CCRF-Adr cells, JC-1 efflux, flow cytometry. inhibition, % at 6.6 µM. hit rate 0.067% among 190,000. AID 1326; in the data active means inhibition above about 40%;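 further: 0% = vehicle and 100% = reference inhibitor; higher value means more JC-1 retained so stronger ABCB1 efflux block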
RAM inhibit: yeast RAM network inhibition; S. cerevisiae dse1pr::URA3 reporter, 5-FOA growth OD615, 2 d; analog-sensitive cbk1-as2 kinase mutant strain; inhibition, % at 50 µM; hit rate 1.8% among 190,000;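 active means inhibition above a set limit, 3 SD over mean compound inhibition, cut at about 8.4% in these data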;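 further: 0% = DMSO-only wells with no growth and 100% = 10 µM 1-NA-PP1 full growth; inhibition rescues growth on 5-FOA so higher OD means more RAM inhibition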
L major viab: reduces viability of Leishmania major promastigotes. hit rate 9% among 200,000. resazurin fluorescence viability. inhibition, % at 10 µM; in the data active means inhibition above about 50%;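 further: promastigotes grown with compound for 44 hours at 28 °C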
ABCG2 inh: human ABCG2 inhibition, ABCB1 as counter-screen. Q9UNQ0. hit rate 0.1% among 190,000. inhibition, % at 6.6 µM. IgMXP3 cells, JC-1 efflux, flow cytometry;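 active means inhibition above 80%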;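 further: 0% = DMSO and 100% = nicardipine control wells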
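System: two drug-resistant human cell lines, ABCG2 and ABCB1; controls: nicardipine high and DMSO low controls; times: 10 min exposure at 25 °C with rotation, no wash; detection: flow cytometry of retained JC-1 fluorescence; read-out basis: percent efflux inhibition, scaled nicardipine 100% to DMSO 0%; doses: one concentration, 6.6 µM final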
* marks the source's active call; other numbers are inactive results; x = not tested or not shown.

SMILES	WT yeast gro inh	ABCB1 inh	RAM inhibit	L major viab	ABCG2 inh
COc1ccc(-c2noc(-c3cccc(Cl)c3)n2)cc1OC	12.1	-0.1	9.1*	-4.5	1.5
O=C(Nc1ccc(-c2noc(CCc3ccccc3)n2)cc1)c1cccnc1	6.2	0.3	6.2	50.1*	-0.1
Cc1ccc(OCCC(=O)OCC(=O)Nc2cc(S(=O)(=O)N(C)C)ccc2C)cc1	-3.8	0.3	1.5	-5.0	2.0
Cc1ccc(S(=O)(=O)N(C)c2ccc(OCC(=O)Nc3nc4c(ccc5ccccc54)s3)cc2)cc1	-4.7	-0.2	3.9	11.2	-1.0
CCC(=O)c1ccc(OCC(O)CN(CCc2ccccc2)Cc2ccccc2)cc1 (configuration not stated)	-11.1	4.5	1.1	99.6*	6.6
O=C(CN1CCN(c2ccccc2)CC1)N1CCc2[nH]c3ccccc3c2C1	-2.9	2.6	-1.2	90.8*	8.6
N#CCCn1nc(-c2ccc(Br)cc2)cc1Nc1ccccc1NC(=O)C(F)(F)F	38.9	1.5	10.1*	69.1*	27.7
Cc1ccc(Cl)cc1N1CCN(C(CC(C)C)c2nnnn2CC2CCCO2)CC1 (configuration not stated)	10.5	4.0	1.7	13.2	19.8
CC1(C)CC(O)(CNCc2ccc3c(c2)OCO3)CCO1 (configuration not stated)	-1.3	1.1	1.3	75.3*	3.8
Cc1ccc(N=Nc2c(N)nn(-c3ccccc3)c2N)cc1	11.1	0.1	3.2	15.5	1.4
O=S(=O)(c1ccc2ccccc2c1)N1CCN(Cc2ccccn2)CC1	-10.3	0.9	0.0	-5.7	2.2
O=S(=O)(NCCCN1CCOCC1)c1ccc2c(c1)OCCO2	-4.7	-0.5	1.3	7.0	-0.6
C/C(=N\N=C(/N)SC1CC(=O)N(c2ccc(Cl)c(Cl)c2)C1=O)c1cccs1 (configuration not stated)	97.5*	-0.3	1.4	3.4	-0.6
CCOC(=O)c1sc(NC(=O)CCN2CC(C)OC(C)C2)c(C(=O)OCC)c1C (configuration not stated)	0.1	5.7	3.6	-4.5	9.1
CCOCCOC(=O)COc1ccc2c(-c3ccccc3)cc(=O)oc2c1	-5.6	0.8	0.0	-6.8	2.2
NS(=O)(=O)c1ccc(CNC(=O)C2(c3ccc(Cl)cc3)CC2)cc1	-4.5	-0.1	0.4	85.4*	-0.3
O=C(/C=C/c1ccc(Cl)cc1Cl)N(Cc1ccc(Cl)cc1)C1CCS(=O)(=O)C1 (configuration not stated)	59.4*	1.4	5.7	87.8*	8.3
C=CCn1c(C)cc(C(=O)CSc2nc3ccccc3[nH]2)c1C	36.8	1.8	3.8	69.9*	12.0
O=C(NNC1=Nc2cccc3cccc1c23)c1ccc(Br)cc1	56.9	-0.3	5.7	82.1*	-0.9
O=C(NC1CCCCC1)C(c1ccccc1)N1CCCC1 (configuration not stated)	3.4	0.5	1.1	-5.1	1.1
Cn1cc(-c2ccccc2C(N)=O)c(=O)c2ccccc21	-1.4	-0.4	1.2	-1.2	0.1
COc1ccc(S(=O)(=O)N2CCCC(C(=O)Nc3cccc(C(C)=O)c3)C2)cc1 (configuration not stated)	-12.1	2.4	2.5	57.5*	16.2
Cc1nc2ccccc2n1/N=C/c1ccc([N+](=O)[O-])o1	x	x	x	100.6*	x
Cc1ccc(-c2n[nH]c(=S)n2/N=C/c2ccncc2)cc1	-5.5	-0.1	3.2	0.1	2.6
CCC(=O)NC(NC(=S)Nc1ccc(S(N)(=O)=O)cc1)C(Cl)(Cl)Cl (configuration not stated)	-7.2	-1.2	0.4	-7.2	-13.3
SMILES	WT yeast gro inh	ABCB1 inh	RAM inhibit	L major viab	ABCG2 inh
CCCCOc1ccc(CSC2=NCCN2)cc1[N+](=O)[O-]	21.9	0.7	-0.6	95.0*	7.7
CCNC(=O)C12CCC(C)(c3nc4cc(C)c(C)cc4nc31)C2(C)C (configuration not stated)	1.3	1.2	1.0	6.3	0.7
CCOc1ccc(S(=O)(=O)N/N=C2/CC(c3ccccc3)Oc3ccccc32)cc1 (configuration not stated)	38.8	-0.2	1.2	50.2*	-0.3
CCCc1[nH]nc2c1C(c1ccccc1OCC)C(C#N)=C(N)O2 (configuration not stated)	0.9	-0.8	2.6	53.5*	0.2
c1ccc(Cn2nnc3c(N4CCCCCC4)ncnc32)cc1	16.5	0.4	1.7	5.9	1.4
COC(=O)C1=C(C)N(C2CCCCC2)C(=O)/C1=C\c1cccs1	23.8	0.4	2.9	27.0	18.4
c1csc(CSc2nc3ccccc3s2)c1	5.4	0.1	1.5	13.9	0.4
O=C(Nc1nc(-c2ccccc2)cs1)C1CCCCN1S(=O)(=O)c1ccc(Cl)cc1 (configuration not stated)	42.9	0.5	5.3	99.7*	1.1
Cc1ccc(-n2c(SC3CCOC3=O)nc3ccccc3c2=O)cc1 (configuration not stated)	14.9	2.2	7.0	-1.4	2.9
Cc1ccc(S(=O)(=O)N/N=C/c2ccc(OCC(=O)NC(C)C)cc2)cc1	x	x	x	-7.6	x
CCCCNC(=S)Nc1ccc(-c2nc3ccc(C)cc3s2)cc1	7.2	-0.4	2.6	4.2	-0.7
CCOC(=O)c1ccc(/C=C2/C=C(c3ccccc3)N(c3ccc(Cl)c(C(=O)O)c3)C2=O)cc1	7.0	1.3	7.2	-3.0	2.0
C/C(=N\NC(=O)c1ccccc1O)c1ccc(Br)s1	65.9*	-0.9	3.8	19.7	4.5
Cc1ccccc1N1C(=O)C(Oc2ccc(Cl)cc2)C1CNC(C)(C)C (configuration not stated)	17.2	5.3	0.5	87.4*	5.4
CC(=O)CC1(OC(C)=O)C(=O)N(C)c2ccccc21 (configuration not stated)	22.7	0.1	-1.0	97.1*	0.7
O=C(c1ccc(CS(=O)(=O)c2ccc(Br)cc2)o1)N1CCCCCC1	2.6	0.9	0.9	7.0	0.6
Cc1nn(-c2ccc(Cl)cc2)c(Cl)c1/C=C(\C#N)C(N)=O	-6.9	-0.4	1.9	24.2	-0.1
CCOc1ccc(S(=O)(=O)NCCCN2CCOCC2)c2ccccc12	-18.0	0.5	0.8	85.3*	4.5
O=c1c(Cc2c(F)cccc2Cl)c(O)ccn1C1CC1	-1.0	1.6	-0.4	5.7	6.5
CCc1ccccc1NC(=S)NC1CC2CCC(C1)N2Cc1ccco1 (configuration not stated)	-0.4	0.2	-0.3	71.3*	1.4
CCCCNC(=S)N1CCn2cccc2C1c1ccccc1 (configuration not stated)	33.4	-0.1	3.3	32.8	0.7
Cc1ccc(C)c(NC(=S)NCCSc2ccc(Cl)cc2)c1	77.8*	-0.2	8.0	16.0	2.4
CCOC(=O)c1ccc(N2CCN(c3ccc(F)cc3)CC2)c(NC(=O)Nc2cccc(OC)c2)c1	-0.1	0.7	3.0	96.5*	1.2
CCOC(=O)C1=C(CSc2nc3ccccc3s2)NC(=O)NC1c1cc(C)ccc1C (configuration not stated)	13.4	1.0	3.8	60.2*	2.7
